In experiment [1] the target is T1, D(2) dopamine receptor (Homo sapiens, UniProt P14416). The experiment is described as follows: Antagonist activity at D2 receptor (unknown origin) expressed in Flp-In TREx 293 cells coexpressing chimeric Gqi5 protein assessed as calcium accumulation by Fluo-8AM dye based fluorescence analysis. Type of experiment: functional, cell-based.
Experiment [2] has as its target T1, D(2) dopamine receptor. The experiment is described as follows: Antagonist activity at ProLink-tagged D2 receptor (unknown origin) expressed in CHO cells assessed as inhibition of dopamine-stimulated beta-arrestin binding treated for 90 mins prior to dopamine challenge by PathHunter DiscoveRx assay. Type of experiment: cell-based.
Experiment [3] deals with T2, D(3) dopamine receptor (Homo sapiens, UniProt P35462). The experiment is described as follows: Antagonist activity at ProLink-tagged D3 receptor (unknown origin) expressed in CHO cells assessed as inhibition of dopamine-stimulated beta-arrestin binding treated for 90 mins prior to dopamine challenge by PathHunter DiscoveRx assay. Type of experiment: cell-based.
T2 sequence (P35462 whole entry): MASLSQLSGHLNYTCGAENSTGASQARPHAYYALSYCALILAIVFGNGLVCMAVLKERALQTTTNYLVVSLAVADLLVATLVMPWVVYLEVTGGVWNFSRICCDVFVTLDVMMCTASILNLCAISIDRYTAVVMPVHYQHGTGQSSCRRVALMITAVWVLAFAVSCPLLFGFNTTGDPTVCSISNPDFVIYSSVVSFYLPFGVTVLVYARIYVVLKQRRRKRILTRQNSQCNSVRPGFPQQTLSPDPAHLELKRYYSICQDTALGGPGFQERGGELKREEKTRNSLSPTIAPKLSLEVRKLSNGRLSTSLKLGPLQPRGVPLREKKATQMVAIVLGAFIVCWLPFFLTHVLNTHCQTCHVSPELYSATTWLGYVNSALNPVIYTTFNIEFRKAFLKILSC
Experiment [4] addresses T1, D(2) dopamine receptor. The experiment is described as follows: Displacement of [3H]methylspiperone from human D2L receptor expressed in HEK cell membrane after 90 mins by scintillation counting analysis. Type of experiment: cell membranes, HEK293.
Experiment [5] deals with T2, D(3) dopamine receptor. The experiment in a line: Displacement of [3H]methylspiperone from human D3 receptor expressed in HEK293 cell membrane after 90 mins by scintillation counting analysis. Type of experiment: cell membranes.
The subject of the next experiment is CHO. The experiment is described as follows: Ratio of AC50 for ProLink-tagged D3 receptor (unknown origin) expressed in CHO cells to AC50 for ProLink-tagged D2 receptor (unknown origin) expressed in CHO cells by beta-arrestin assay. Type of experiment: cell-based. The following applies: Homo sapiens.
A further experiment concerns HEK293. The experiment is described as follows: Ratio of Ki for human D3 receptor expressed in HEK293 cell membrane to Ki for human D2L receptor expressed in HEK cell membrane. Type of experiment: cell-based. A digest of the protocol: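 Competition binding with [3H]methylspiperone on membranes from stable HEK cells. […] Incubation 90 min at room temperature in EBSS with sodium metabisulfite, nonspecific binding with 4 µM (+)-butaclamol, then GF/C filtration and scintillation counting. Ki from IC50 via Cheng–Prusoff.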

T1 sequence (P14416 whole entry): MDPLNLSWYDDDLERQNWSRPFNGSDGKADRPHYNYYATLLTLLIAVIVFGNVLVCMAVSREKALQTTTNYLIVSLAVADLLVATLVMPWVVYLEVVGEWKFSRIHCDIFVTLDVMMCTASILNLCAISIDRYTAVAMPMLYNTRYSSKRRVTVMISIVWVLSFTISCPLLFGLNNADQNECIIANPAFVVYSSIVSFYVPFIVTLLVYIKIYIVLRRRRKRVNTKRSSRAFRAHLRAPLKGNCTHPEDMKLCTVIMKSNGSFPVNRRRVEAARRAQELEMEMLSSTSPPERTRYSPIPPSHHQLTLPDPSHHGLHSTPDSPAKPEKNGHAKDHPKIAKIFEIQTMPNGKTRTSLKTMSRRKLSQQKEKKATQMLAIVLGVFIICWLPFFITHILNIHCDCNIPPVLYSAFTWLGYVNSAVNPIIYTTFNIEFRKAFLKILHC

As to `CN1C(=O)c2ccccc2[S+]([O-])c2ccc(C(=O)NCCc3cccs3)cc21` (racemic), the figures for the AC50 at D(2) dopamine receptor [1], at D(2) dopamine receptor [2] and on D(3) dopamine receptor [3] were 89 nM, 913 nM and 20400 nM, respectively. Moreover, the Ki on D(2) dopamine receptor [4] amounted to 190 nM; on D(3) dopamine receptor [5] it was 9200 nM.

On to `CN1C(=O)c2ccccc2[S+]([O-])c2ccc(C(=O)NCc3ccccc3)cc21` (racemic), for which the AC50 on D(2) dopamine receptor [1] was determined as 223 nM.

With `CN1C(=O)c2ccccc2[S@+]([O-])c2ccc(C(=O)NCc3ccc(Cl)cc3)cc21`, the AC50 at D(2) dopamine receptor [1] was 280 nM; on D(2) dopamine receptor [2], 2890 nM; at D(3) dopamine receptor [3], 10200 nM. The Ratio in the experiment on CHO stood at 4.5.

In the case of `CN1C(=O)c2ccccc2[S@@+]([O-])c2ccc(C(=O)NCCc3cccs3)cc21`, the AC50 on D(2) dopamine receptor [1], on D(2) dopamine receptor [2] and at D(3) dopamine receptor [3] was over 77000 nM throughout. In addition, the Ki on D(2) dopamine receptor [4] and at D(3) dopamine receptor [5] was over 50000 nM each time.

As for `CCN1C(=O)c2ccccc2[S+]([O-])c2ccc(NC(=O)Cc3ccc(OC)cc3)cc21` (racemic), on D(2) dopamine receptor [1], the AC50 stood at 705 nM.

Regarding `CN1C(=O)c2ccccc2[S@+]([O-])c2ccc(C(=O)NCc3ccc(Br)cc3)cc21`, the AC50 on D(2) dopamine receptor [1] amounted to 89 nM; on D(2) dopamine receptor [2] it was 1020 nM; at D(3) dopamine receptor [3], 4570 nM. Moreover, the Ki at D(2) dopamine receptor [4] was determined as 240 nM; at D(3) dopamine receptor [5], 370 nM. Further, the Ratio in the experiment on CHO is 4.5. In the experiment with HEK293, the Ratio Ki stood at 1.5.

As to `CCN1C(=O)c2ccccc2[S+]([O-])c2ccc(C(=O)NCc3ccc(F)cc3)cc21` (racemic), the AC50 at D(2) dopamine receptor [1] came out at 89 nM.

Turning to `CCN1C(=O)c2ccccc2Sc2ccc(C(=O)NCc3ccc(OC)cc3)cc21`, the AC50 at D(2) dopamine receptor [1] came to 705 nM.

In the case of `COc1ccc(CNC(=O)c2ccc3c(c2)N(Cc2ccccc2)C(=O)c2ccccc2[S+]3[O-])cc1` (racemic), the AC50 on D(2) dopamine receptor [1] amounted to 8870 nM.

Consider `CCN1C(=O)c2ccccc2[S+]([O-])c2ccc(C(=O)NCCc3ccc(OC)cc3)cc21` (racemic), for which the AC50 on D(2) dopamine receptor [1] is 353 nM.

`CCN1C(=O)c2ccccc2[S+]([O-])c2ccc(C(=O)NCc3ccc(C)cc3)cc21` (racemic): the AC50 at D(2) dopamine receptor [1] came out at 177 nM.

In the case of `CCN1C(=O)c2ccccc2[S+]([O-])c2ccc(C(=O)NCc3ccc(C(C)(C)C)cc3)cc21` (racemic), the AC50 at D(2) dopamine receptor [1] amounted to 353 nM.

Consider `CN1C(=O)c2ccccc2[S+]([O-])c2ccc(C(=O)NCc3ccccn3)cc21` (racemic), for which the AC50 at D(2) dopamine receptor [1] turned out to be 11200 nM.

Take `CN1C(=O)c2ccccc2[S+]([O-])c2ccc(C(=O)NCc3ccc(F)cc3)cc21` (racemic): the AC50 at D(2) dopamine receptor [1] stood at 353 nM.

As for `CN1C(=O)c2ccccc2[S+]([O-])c2ccc(C(=O)NCCN3CCCCC3)cc21` (racemic), the AC50 at D(2) dopamine receptor [1] amounted to 112 nM.

With `COc1ccc(CNC(=O)c2cccc(N3C(=O)c4ccccc4C3=O)c2)cc1`, at D(2) dopamine receptor [1], the AC50 was over 77000 nM.

As to `COc1ccc(NC(=O)c2ccc3c(c2)N(C)C(=O)c2ccccc2[S+]3[O-])cc1` (racemic), the half-maximal activity concentration (AC50) on D(2) dopamine receptor [1] is 353 nM.

For the molecule `COc1ccc(CNC(=O)c2ccc3c(c2)NC(=O)c2ccccc2[S+]3[O-])cc1` (racemic), at D(2) dopamine receptor [1], the half-maximal activity concentration (AC50) came out at 887 nM.

For the molecule `CCN1C(=O)c2ccccc2[S+]([O-])c2ccc(C(=O)NCc3ccc(SC)cc3)cc21` (racemic), the AC50 at D(2) dopamine receptor [1] is 223 nM.

With `CCN1C(=O)c2ccccc2[S+]([O-])c2ccc(C(=O)NC(C)c3ccccc3)cc21` (racemic), the AC50 on D(2) dopamine receptor [1] amounted to 560 nM.

In the case of `CCN1C(=O)c2ccccc2[S+]([O-])c2ccc(C(=O)NCc3ccc4c(c3)OCO4)cc21` (racemic), the AC50 on D(2) dopamine receptor [1] came out at 353 nM.

For the molecule `CN1C(=O)c2ccccc2[S+]([O-])c2ccc(C(=O)NCc3ccc(Cl)cc3)cc21` (racemic), at D(2) dopamine receptor [1], the AC50 was found to be 141 nM.

As for `COc1ccc(CNC(=O)c2ccc3c(c2)N(C)C(=O)c2ccccc2[S+]3[O-])cc1` (racemic), the concentration at half-maximal activity (AC50) at D(2) dopamine receptor [1] turned out to be 112 nM.

Turning to `CCN1C(=O)c2ccccc2[S+]([O-])c2ccc(C(=O)Nc3ccc(OC)cc3)cc21` (racemic), the AC50 on D(2) dopamine receptor [1] was found to be 141 nM.

On to `CCN1C(=O)c2ccccc2S(=O)(=O)c2ccc(C(=O)NCc3ccc(OC)cc3)cc21`, for which the AC50 at D(2) dopamine receptor [1] is over 77000 nM.

As for `CCN1C(=O)c2ccccc2[S+]([O-])c2ccc(C(=O)NCc3cccc(OC)c3)cc21` (racemic), the AC50 at D(2) dopamine receptor [1] was found to be 112 nM.

In the case of `CCN1C(=O)c2ccccc2[S@+]([O-])c2ccc(C(=O)NCc3ccc(C#N)cc3)cc21`, the AC50 at D(2) dopamine receptor [1] is 112 nM; at D(2) dopamine receptor [2] it was 257 nM; at D(3) dopamine receptor [3], 1620 nM. The Ki on D(2) dopamine receptor [4] came out at 23 nM; on D(3) dopamine receptor [5] it was 130 nM. Moreover, the Ratio with CHO was 6.3. The Ratio Ki in the experiment on HEK293 amounted to 5.7.

As for `CN1C(=O)c2ccccc2[S+]([O-])c2ccc(C(=O)Nc3ccccc3)cc21` (racemic), the AC50 at D(2) dopamine receptor [1] turned out to be 1580 nM.

On to `CCN1C(=O)c2ccccc2[S+]([O-])c2ccc(C(=O)NCc3ccc(C(F)(F)F)cc3)cc21` (racemic), for which the AC50 on D(2) dopamine receptor [1] amounted to 141 nM.

Turning to `CCN1C(=O)c2ccccc2[S+]([O-])c2ccc(NC(=O)Cc3ccc(F)cc3)cc21` (racemic), the AC50 on D(2) dopamine receptor [1] amounted to 223 nM.

In the case of `CCN1C(=O)c2ccccc2[S+]([O-])c2ccc(C(=O)NCc3ccc(Cl)cc3)cc21` (racemic), the AC50 at D(2) dopamine receptor [1] amounted to 509 nM.

As for `CCN(Cc1ccccc1)C(=O)c1ccc2c(c1)N(CC)C(=O)c1ccccc1[S+]2[O-]` (racemic), the AC50 on D(2) dopamine receptor [1] is 56000 nM.

For `CN1C(=O)c2ccccc2[S+]([O-])c2ccc(C(=O)NCc3ccc(Br)cc3)cc21` (racemic), the half-maximal activity concentration (AC50) at D(2) dopamine receptor [1] worked out at 71 nM.

As to `CCN1C(=O)c2ccccc2[S+]([O-])c2ccc(C(=O)NCc3ccccc3OC)cc21` (racemic), the AC50 on D(2) dopamine receptor [1] came to 4460 nM.

As to `CCCN1C(=O)c2ccccc2[S+]([O-])c2ccc(C(=O)NCc3ccc(OC)cc3)cc21` (racemic), the AC50 on D(2) dopamine receptor [1] was determined as 705 nM.

As to `CCN1C(=O)c2ccccc2[S+]([O-])c2ccc(C(=O)NCc3ccccc3)cc21` (racemic), the AC50 at D(2) dopamine receptor [1] was determined as 445 nM.

`COc1ccc(CNC(=O)c2ccc3c(c2)C(=O)c2ccccc2C3=O)cc1`: the AC50 on D(2) dopamine receptor [1] was over 77000 nM.

As to `CCN1C(=O)c2ccccc2[S+]([O-])c2ccc(C(=O)Nc3ccccc3)cc21` (racemic), at D(2) dopamine receptor [1], the AC50 worked out at 887 nM.

`CN1C(=O)c2ccccc2[S+]([O-])c2ccc(C(=O)NCCN3CCCC3)cc21` (racemic): the AC50 at D(2) dopamine receptor [1] stood at 89 nM.

Regarding `CCN1C(=O)c2ccccc2[S+]([O-])c2ccc(C(=O)NCc3cc(OC)c(OC)c(OC)c3)cc21` (racemic), the concentration at half-maximal activity (AC50) at D(2) dopamine receptor [1] was determined as 1770 nM.

`CCN1C(=O)c2ccccc2[S+]([O-])c2ccc(C(=O)N(C)Cc3ccc(OC)cc3)cc21` (racemic): the AC50 on D(2) dopamine receptor [1] is over 77000 nM.

For `CCN1C(=O)c2ccccc2[S+]([O-])c2ccc(C(=O)NCc3ccc(C#N)cc3)cc21` (racemic), the AC50 at D(2) dopamine receptor [1] worked out at 141 nM.

As for `CN1C(=O)c2ccccc2[S+]([O-])c2ccc(C(=O)NCc3cccc(Cl)c3)cc21` (racemic), at D(2) dopamine receptor [1], the half-maximal activity concentration (AC50) came to 281 nM.

For the molecule `CN1C(=O)c2ccccc2[S+]([O-])c2ccc(C(=O)NCc3cccnc3)cc21` (racemic), the AC50 on D(2) dopamine receptor [1] stood at 281 nM.

In the case of `CN(C)CCCNC(=O)c1ccc2c(c1)N(C)C(=O)c1ccccc1[S+]2[O-]` (racemic), the AC50 on D(2) dopamine receptor [1] was determined as 560 nM.

`CCN1C(=O)c2ccccc2[S+]([O-])c2ccc(C(=O)NCc3ccc(S(C)(=O)=O)cc3)cc21` (racemic): the AC50 at D(2) dopamine receptor [1] stood at 353 nM.

As to `CCN1C(=O)c2ccccc2[S+]([O-])c2ccc(C(=O)OCc3ccc(OC)cc3)cc21` (racemic), the AC50 on D(2) dopamine receptor [1] is over 77000 nM.

These data come from ChEMBL document CHEMBL3232915, “Discovery, optimization, and characterization of novel D2 dopamine receptor selective antagonists” (J Med Chem, 2014).
